How the values were obtained:
[1] = target: GABA-A receptor; anion channel (Rattus norvegicus) (UniProt O09028+P15431+P18506+P18508+P19969+P20236+P23574+P23576+P28471+P28473+P30191+P62813+P63079+P63138+Q91ZM7+Q9ES14); assay: Ratio of Ki value without GABA and Ki value in the presence of GABA.; type: protein-complex assay
[2] = target: GABA-A receptor; anion channel; assay: In vitro affinity against Benzodiazepine receptor binding to rat cortical membranes (using [3H]- flumazenil as radioligand).
Procedure, shortened: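 Male Wistar rat (~200 g) cerebral cortex membranes, washed in Tris-citrate 50 mM pH 7.1, 2 mg original tissue/mL. Filtered, then scintillation counting. Duplicates.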

Q: How did the GABA ratio [1] turn out when `Cc1ccc2oc(-c3cccc([N+](=O)[O-])c3)cc(=O)c2c1` was run?
A: 0.72

Q: And the Ki [2]?
A: 5.6 nM

Q: Which results are given for `Cc1ccc2sc(-c3ccccc3)cc(=O)c2c1`?
A: GABA ratio [1]: 1.35; Ki [2]: 310 nM

Q: What does the source list for `O=c1cc(-c2ccccc2)oc2ccc(Br)cc12` [6-BROMOFLAVONE]?
A: GABA ratio [1]: 1.8; Ki [2]: 70 nM

Q: Which GABA ratio [1] does the source give for `Cc1ccc2oc(-c3ccccc3[N+](=O)[O-])cc(=O)c2c1` here?
A: 1.49

Q: What about the Ki [2] of the same compound?
A: 1000 nM

Q: Which GABA ratio [1] does the source give for `O=c1cc(-c2ccccc2)oc2ccc3ccccc3c12` [BETA-NAPHTHOFLAVONE] here?
A: 1.28

Q: And the Ki [2]?
A: 1480 nM

Q: Which GABA ratio [1] does the source give for `O=c1cc(-c2ccccc2)oc2ccccc12` [FLAVONE] here?
A: 1.05

Q: What about the Ki [2] of the same compound?
A: 4200 nM

Q: For `CCc1c(C(=O)OC)ncc2[nH]c3cc(OC)c(OC)cc3c12`, which GABA ratio [1] is on record?
A: 0.57

Q: What about the Ki [2] of the same compound?
A: 7.6 nM

Q: What does the source list for `O=c1cc(-c2ccc(O)cc2)oc2cc(O)cc(O)c12` [APIGENIN]?
A: GABA ratio [1]: 1.03; Ki [2]: 770 nM

Q: How did the Ki [2] turn out when `Cc1ccc2oc(-c3ccc([N+](=O)[O-])cc3)cc(=O)c2c1` was run?
A: 7300 nM

Q: What does the source list for `O=c1cc(-c2ccccc2)oc2ccc(O)cc12` [6-HYDROXYFLAVONE]?
A: GABA ratio [1]: 1.06; Ki [2]: 400 nM

Q: Which GABA ratio [1] does the source give for `O=c1cc(-c2ccccc2)oc2cc(O)ccc12` [7-HYDROXYFLAVONE] here?
A: 1.14

Q: What about the Ki [2] of the same compound?
A: 4200 nM

Q: What does the source list for `Cc1ccc2sc(-c3cccc([N+](=O)[O-])c3)cc(=O)c2c1`?
A: GABA ratio [1]: 1.51; Ki [2]: 33 nM

Q: What does the source list for `Cc1ccc2oc(-c3cccc([N+](=O)[O-])c3)cc(=O)c2c1[N+](=O)[O-]`?
A: GABA ratio [1]: 1.41; Ki [2]: 1.9 nM

Q: How did the GABA ratio [1] turn out when `O=c1cc(-c2ccccc2)oc2cccc(O)c12` [5-HYDROXYFLAVONE] was run?
A: 1.03

Q: And the Ki [2]?
A: 1900 nM

Q: `O=c1cc(-c2cccc([N+](=O)[O-])c2)oc2ccc(Br)cc12` was tested. Which GABA ratio [1] did it give?
A: 1.4

Q: Which GABA ratio [1] does the source give for `Cc1ccc2oc(-c3ccccc3)cc(=O)c2c1` [6-METHYLFLAVONE] here?
A: 0.98

Q: What about the Ki [2] of the same compound?
A: 125 nM

Q: Which results are given for `COc1ccc2oc(-c3ccccc3)cc(=O)c2c1` [6-METHOXYFLAVONE]?
A: GABA ratio [1]: 1.51; Ki [2]: 570 nM

Q: With `O=c1c(Br)c(-c2ccccc2)oc2ccccc12` as the compound, how does the Ki [2] read?
A: > 75000 nM

Q: How did the GABA ratio [1] turn out when `O=c1cc(-c2ccccc2)oc2cc(O)cc(O)c12` [CHRYSIN] was run?
A: 0.9

Q: And the Ki [2]?
A: 920 nM

Q: With `O=c1cc(-c2cccc([N+](=O)[O-])c2)oc2ccc([N+](=O)[O-])cc12` as the compound, how does the GABA ratio [1] read?
A: 1.3

Q: For `O=c1cc(-c2ccc([N+](=O)[O-])cc2)oc2ccc([N+](=O)[O-])cc12`, which Ki [2] is on record?
A: 17000 nM

Q: With `Cc1cccc(-c2cc(=O)c3cc(C)ccc3o2)c1` as the compound, how does the GABA ratio [1] read?
A: 1.63

Q: What about the Ki [2] of the same compound?
A: 29 nM

— ChEMBL document CHEMBL1132447, “Structure-activity relationships and molecular modeling analysis of flavonoids binding to the benzodiazepine site of the rat brain GABA(A) receptor complex” (J Med Chem, 1999)
